Among the data in ChEMBL document CHEMBL1125656, “Novel indole-2-carboxylates as ligands for the strychnine-insensitive N-methyl-D-aspartate-linked glycine receptor” (J Med Chem, 1991) are Ki and IC50 values, retold here.

Each structure is given as a SMILES string. pIC50, pKi: −log10 of the molar value.

For one test, the target named is Glutamate NMDA receptor. In words: Inhibition of strychnine-insensitive [3H]glycine binding to the N-methyl-D-aspartate glutamate receptor of synaptic plasma membranes(SPM) prepared from rat forebrain. In kind it is cell-free. The method in brief:
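Rat forebrain synaptic plasma membranes (male Sprague-Dawley, 30–45 days old), Triton X-100-washed; 0.2–0.4 mg incubated with 10 nM [3H]glycine and a range of compound concentrations in triplicate, in 50 mM Tris/acetate pH 7.4, for 10 min at 2 °C. Bound ligand separated by centrifugation (12000g, 15 min, 4 °C) or GF/B filtration, then scintillation counted. Nonspecific binding set with 100 μM glycine. Ki derived by logit-log analysis.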
In the case of `Cc1ccc2[nH]c(C(=O)O)cc2c1`, the pKi (as a rule, −log10 of the Ki, conventionally taken in molar units) is under 4.00.

Compound `O=C(O)c1cc2c(O)cccc2[nH]1` had a negative logarithm of the Ki (pKi) of under 4.52.

For the compound `O=C(O)Cc1cc2ccccc2nc1C(=O)O`, the pKi was under 4.00.

In turn, `O=C(O)c1cc2cc(Br)ccc2[nH]1` had a pKi of under 4.00.

As to `O=C(O)CC1c2ccccc2OC1C(=O)O` (stereo not given), the negative-log Ki (pKi) is under 4.52.

In turn, `CCOC(=O)Cc1c(CO)[nH]c2cc(Cl)ccc12` gave a pKi of under 4.52.

The compound `CN(C)CCCNC(=O)Cc1c(C(=O)O)[nH]c2cc(Cl)ccc12` had a pKi of under 4.52.

`CC(=O)Cc1c(C(=O)O)[nH]c2ccccc12`: the pKi was 4.53.

In the case of `O=C(O)Cc1c(C(=O)O)[nH]c2ccc(Cl)cc12`, the pKi is 4.96.

On to `O=C(O)c1cc2c(OCc3ccccc3)cccc2[nH]1`, for which the negative logarithm of the Ki (pKi) is under 4.52.

Regarding `CCCNC(=O)Cc1c(C(=O)O)[nH]c2cc(Cl)ccc12`, the negative logarithm of the Ki (pKi) was 6.33.

Compound `CN(C)C(=O)Cc1c(C(=O)O)[nH]c2cc(Cl)ccc12` gave a negative logarithm of the Ki (pKi) of under 4.52.

`CCCOC(=O)Cc1c(C(=O)O)[nH]c2cc(Cl)ccc12` gave a pKi of 5.17.

`O=C(O)Cc1c(C(=O)O)[nH]c2cc(Cl)ccc12` gave a pKi of 5.79.

`O=C(O)Cc1c(CO)[nH]c2cc(Cl)ccc12` gave a pKi of under 4.52.

In the case of `O=C(Cc1c(C(=O)O)[nH]c2cc(Cl)ccc12)NCCc1ccccc1`, the pKi was 6.20.

On to `O=C(O)c1cc2ccccc2[nH]1` [INDOLE-2-CARBOXYLIC ACID], for which the negative-log Ki (pKi) was under 4.00.

Turning to `O=C(O)c1cc2cc(Cl)ccc2[nH]1` [5-CHLOROINDOLE-2-CARBOXYLIC ACID], the negative-log Ki (pKi) was under 4.00.

Compound `O=C(O)C1Cc2ccccc2N1` (stereo not given) gave a negative-log Ki (pKi) of under 4.52.

For `NC(=O)Cc1c(C(=O)O)[nH]c2cc(Cl)ccc12`, the negative-log Ki (pKi) is 5.93.

Consider `CCOCCc1c(C(=O)O)[nH]c2cc(Cl)ccc12`, for which the pKi is 5.08.

`CCC(C(=O)O)c1c(C(=O)O)[nH]c2ccccc12` (stereo not given) showed a negative logarithm of the Ki (pKi) of under 4.00.

The compound `Cc1cc2c(CC(=O)O)c(C(=O)O)[nH]c2cc1Cl` gave a pKi of under 4.52.

As for `O=C(O)c1[nH]c2cc(Cl)ccc2c1O`, the negative logarithm of the Ki (pKi) is under 4.00.

`O=C(O)c1cc2c(C(=O)O)cccc2[nH]1` showed a negative logarithm of the Ki (pKi) of under 4.00.

`O=C(Cc1c(C(=O)O)[nH]c2cc(Cl)ccc12)NCCO` showed a negative logarithm of the Ki (pKi) of 4.99.

Compound `O=C(O)Cc1c(C(=O)O)[nH]c2ccc(Br)cc12` had a pKi of 4.53.

The compound `Cn1c(C(=O)O)c(CC(=O)O)c2ccccc21` had a pKi of under 4.00.

The compound `O=C(O)c1[nH]c2ccccc2c1CO` gave a negative logarithm of the Ki (pKi) of under 4.00.

Take `O=C(O)Cc1c(C(=O)O)[nH]c2ccc(F)cc12`: the pKi is 4.85.

The compound `CCOC(=O)Cc1c(C=O)[nH]c2cc(Cl)ccc12` gave a negative-log Ki (pKi) of under 4.52.

`CC(C)OC(=O)Cc1c(C(=O)O)[nH]c2cc(Cl)ccc12` had a pKi of 5.41.

In the case of `CCOC(=O)Cc1c(C(=O)O)[nH]c2cc(Cl)ccc12`, the negative logarithm of the Ki (pKi) is 6.17.

Compound `O=C(O)CCc1c(C(=O)O)[nH]c2ccccc12` had a pKi of under 4.00.

Compound `O=C(O)Cc1c(C(=O)O)oc2ccccc12` showed a pKi of under 4.00.

Turning to `O=C(O)c1[nH]c2ccccc2c1CCO`, the negative logarithm of the Ki (pKi) was under 4.52.

With `O=C(O)CCCc1c(C(=O)O)[nH]c2ccccc12`, the pKi was under 4.00.

As to `O=C1Cc2c([nH]c3cc(Cl)ccc23)C(=O)O1`, the pKi was 4.12.

In turn, `CCOC(=O)Cc1c(C(=O)OCCCN(C)C)[nH]c2cc(Cl)ccc12` showed a negative-log Ki (pKi) of under 4.00.

Consider `O=C(O)c1cc2cc(F)ccc2[nH]1` [5-FLUOROINDOLE-2-CARBOXYLIC ACID], for which the pKi is 4.04.

Turning to `CN(C)CCNC(=O)Cc1c(C(=O)NCCN(C)C)[nH]c2cc(Cl)ccc12`, the negative-log Ki (pKi) was under 4.52.

For the compound `COc1ccc2[nH]c(C(=O)O)cc2c1`, the negative logarithm of the Ki (pKi) is under 4.00.

Consider `O=C(O)CCCCc1c(C(=O)O)[nH]c2ccccc12`, for which the pKi is under 4.00.

With `O=C(O)Cc1c(C(=O)O)[nH]c2c(Cl)cccc12`, the negative-log Ki (pKi) was under 4.52.

In another test the target is Glutamate NMDA receptor. In words: Inhibition of strychnine-insensitive [3H]MK-801 binding to the N-methyl-D-aspartate glutamate receptor of synaptic plasma membranes(SPM) prepared from rat forebrain. In kind it is cell-free. The method in brief:
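Membranes treated with 0.04% v/v Triton X-100 and washed extensively in 50 mM Tris acetate pH 7.4. SPM (0.2–0.4 mg) incubated with 5 nM [3H]MK-801, 10 nM L-glutamate and test compound in the same buffer for 30 min at 25 °C. Samples filtered on 0.05% polyethylenimine-treated GF/B filters and washed four times with cold buffer. Filters scintillation counted; nonspecific binding set with 60 μM MK-801.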
For `O=C(O)Cc1c(C(=O)O)[nH]c2cc(Cl)ccc12`, the pIC50 (as a rule, −log10 of the IC50, conventionally taken in molar units) is 5.17.
